Read-outs that look alike come from different tables or passages of the source. Marks after values point to notes of the source that are not given here.

One may read the Cmax as the highest concentration seen after dosing. In general, half-life refers to the time in which the quantity being followed falls by half. Read a low half-life as fast loss. In general, Tmax refers to the time at which the peak concentration occurs.

The format of data set [1] is in vivo, Sprague Dawley rats. The settings on record: for AUC: 0 to 48 h; for AUC / Cmax / half-life / Tmax / T1/2: plasma after intragastric ginsenoside Rb1 100 mg/kg, mean ± SE; for AUC increase compared with the control group: after intragastric ginsenoside Rb1 100 mg/kg. The procedure, abridged: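 Male SD rats (200 ± 20 g, n = 8/group) were gavaged daily for two weeks with prebiotic fibre at 1.0 g/d/rat, or sterile water (10 ml/kg). After an overnight fast, test compound was given intragastrically at 100 mg/kg. Ophthalmic plexus blood was drawn at 0.25–48 h. Plasma was acetone-precipitated with a saikosaponin A internal standard and run on positive-mode UPLC-ESI-QqQ-MS/MS. AUC0–48h came from non-compartmental analysis, mean ± SE, ANOVA/Bonferroni.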

The conditions of data set [2]: cited from earlier work.
Another data set concerns intestinal microflora. The settings on record: after colimycin 20 mg/kg/day; decreased from 22.1 ± 1.2%; cited from earlier work.
The mark [3] stands for this setting: FOS group (1.0 g/d/rat, two weeks).
Setting [4] is: Fibersol-2 group (1.0 g/d/rat, two weeks).
[5] abbreviates: GOS group (1.0 g/d/rat, two weeks).
Setting [6] is: Sprague-Dawley, rat, plasma, po, 100 mg/kg, Cmax, FOS group (1.0 g/d/rat, two weeks).
Where [7] appears, read: Sprague-Dawley, rat, plasma, po, 100 mg/kg, Cmax, Fibersol-2 group (1.0 g/d/rat, two weeks).
Setting [8] is: Sprague-Dawley, rat, plasma, po, 100 mg/kg, Cmax, GOS group (1.0 g/d/rat, two weeks).
Where [9] appears, read: Sprague-Dawley, rat, plasma, po, 100 mg/kg, T1/2, FOS group (1.0 g/d/rat, two weeks).
[10] abbreviates: Sprague-Dawley, rat, plasma, po, 100 mg/kg, T1/2, Fibersol-2 group (1.0 g/d/rat, two weeks).
The mark [11] stands for this setting: Sprague-Dawley, rat, plasma, po, 100 mg/kg, T1/2, GOS group (1.0 g/d/rat, two weeks).
[12] abbreviates: Sprague-Dawley, rat, plasma, po, 100 mg/kg, Tmax, FOS group (1.0 g/d/rat, two weeks).
[13] abbreviates: Sprague-Dawley, rat, plasma, po, 100 mg/kg, Tmax, Fibersol-2 group (1.0 g/d/rat, two weeks).
Where [14] appears, read: Sprague-Dawley, rat, plasma, po, 100 mg/kg, Tmax, GOS group (1.0 g/d/rat, two weeks).

Turning to `CC(C)=CCC[C@](C)(O[C@@H]1O[C@H](CO)[C@@H](O)[C@H](O)[C@H]1O)[C@H]1CC[C@]2(C)[C@@H]1[C@H](O)C[C@@H]1[C@@]3(C)CC[C@H](O[C@@H]4O[C@H](CO)[C@@H](O)[C@H](O)[C@H]4O[C@@H]4O[C@H](CO)[C@@H](O)[C@H](O)[C@H]4O)C(C)(C)[C@@H]3CC[C@]12C` [Rd, ginsenoside Rd], the AUC in data set [1] (setting [3]) is reported as 1616.98 ± 321.59^b ng/ml∗h; in data set [1] (setting [4]), 1754.98 ± 335.76^b ng/ml∗h; in data set [1] (setting [5]), 1479.93 ± 381.35^b ng/ml∗h. Besides, the results for the “AUC increase compared with the control group” value (“AUC increase” below) in data set [1] (FOS intervention), in data set [1] (GOS intervention) and in data set [1] (fibersol-2 intervention) were 1.91 times, 1.74 times and 2.06 times, respectively. The Cmax in data set [1] (setting [6]) amounted to 0.11 ± 0.0251 µg/mL; in data set [1] (setting [7]), 0.145 ± 0.0672 µg/mL; in data set [1] (setting [8]) it was 0.156 ± 0.039 µg/mL. The half-life in data set [1] (setting [9]) was 15.2 ± 5.17 h; in data set [1] (setting [10]), 10.3 ± 3.79 h; in data set [1] (setting [11]) it was 18.6 ± 18 h. In addition, the Tmax in data set [1] (setting [12]) worked out at 7.6 ± 0.89 h; in data set [1] (setting [13]), 7.6 ± 1.67 h; in data set [1] (setting [14]), 6.4 ± 0.89 h.
Turning to `CC(C)=CCC[C@](C)(O[C@@H]1O[C@H](CO)[C@@H](O)[C@H](O)[C@H]1O)[C@H]1CC[C@]2(C)[C@@H]1[C@H](O)C[C@@H]1[C@@]3(C)CC[C@H](O)C(C)(C)[C@@H]3CC[C@]12C` [CK, 20-O-β-D-glucopyranosyl-20(S)-protopanaxadiol], the AUC in data set [1] (setting [3]) is listed as 1056.88 ± 173.22^ab ng/ml∗h; in data set [1] (setting [4]), 1251.99 ± 740.67^b ng/ml∗h; in data set [1] (setting [5]) it was 1434.71 ± 415.30^b ng/ml∗h. The Cmax is on record as 42.94 ± 12.08^a ng/ml in data set [1] (setting [3]), 53.38 ± 25.17^a ng/ml in data set [1] (setting [4]) and 57.46 ± 7.17^a ng/ml in data set [1] (setting [5]). Moreover, the T1/2 in data set [1] (setting [3]) is on record as 92.12 ± 158.19^a h; in data set [1] (setting [4]), 50.86 ± 65.79^a h; in data set [1] (setting [5]), 77.35 ± 129.14^a h. For the same compound, the Tmax in data set [1] (setting [3]) is reported as 24.80 ± 15.60^b h; in data set [1] (setting [4]) it was 29.00 ± 19.72^b h; in data set [1] (setting [5]), 15.30 ± 11.98^ab h. For the same compound, the “AUC increase” value in data set [1] (GOS intervention) is on record as 2.42 times; in data set [1] (fibersol-2 intervention), 2.11 times. Further, the oral bioavailability in data set [2] is 1.8–35.0%.
With `CC(C)=CCC[C@](C)(O[C@@H]1O[C@H](CO[C@@H]2O[C@H](CO)[C@@H](O)[C@H](O)[C@H]2O)[C@@H](O)[C@H](O)[C@H]1O)[C@H]1CC[C@]2(C)[C@@H]1[C@H](O)C[C@@H]1[C@@]3(C)CC[C@H](O[C@@H]4O[C@H](CO)[C@@H](O)[C@H](O)[C@H]4O[C@@H]4O[C@H](CO)[C@@H](O)[C@H](O)[C@H]4O)C(C)(C)[C@@H]3CC[C@]12C` [Rb1, ginsenoside Rb1], the AUC in data set [1] (setting [3]) is on record as 34494.77 ± 8770.73^bc ng/ml∗h; in data set [1] (setting [4]), 42110.46 ± 6452.33^c ng/ml∗h; in data set [1] (setting [5]), 30813.79 ± 3334.99^b ng/ml∗h. The “AUC increase” value in data set [1] (FOS intervention) is on record as 2.52 times; in data set [1] (GOS intervention) it was 2.25 times; in data set [1] (fibersol-2 intervention) it was 3.07 times. In addition, the highest concentration (Cmax) in data set [1] (setting [6]) stood at 1.53 ± 0.343 µg/mL; in data set [1] (setting [7]), 3.88 ± 2.37 µg/mL; in data set [1] (setting [8]), 1.21 ± 0.126 µg/mL. The half-life is 19.4 ± 4.44 h in data set [1] (setting [9]), 24.2 ± 4.81 h in data set [1] (setting [10]) and 19.7 ± 2.06 h in data set [1] (setting [11]). Also, the values for the time of peak concentration (Tmax) in data set [1] (setting [12]), in data set [1] (setting [13]) and in data set [1] (setting [14]) were 6.3 ± 2.82 h, 1 ± 1.12 h and 3.2 ± 3.55 h, respectively. Further, the oral bioavailability in data set [2] is reported as 0.28–1.18%.
Consider colimycin, for which the “ginsenoside Rb1-hydrolysing activity by intestinal microflora” value in the data set on intestinal microflora was 4.7 ± 2.7%.
With `CC(C)=CCC[C@](C)(O[C@@H]1O[C@H](CO)[C@@H](O)[C@H](O)[C@H]1O)[C@H]1CC[C@]2(C)[C@@H]1[C@H](O)C[C@@H]1[C@@]3(C)CC[C@H](O[C@@H]4O[C@H](CO)[C@@H](O)[C@H](O)[C@H]4O)C(C)(C)[C@@H]3CC[C@]12C` [F2, ginsenoside F2], the AUC is listed as 200.38 ± 41.50^b ng/ml∗h in data set [1] (setting [3]), 153.78 ± 36.00^ab ng/ml∗h in data set [1] (setting [4]) and 121.97 ± 29.35^a ng/ml∗h in data set [1] (setting [5]). Further, the “AUC increase” value in data set [1] (FOS intervention) turned out to be 1.94 times. Also, the Cmax in data set [1] (setting [6]) came to 0.0152 ± 0.00249 µg/mL; in data set [1] (setting [7]), 0.0353 ± 0.0183 µg/mL; in data set [1] (setting [8]) it was 0.0114 ± 0.00344 µg/mL. For the same compound, the half-life is 23.2 ± 37.8 h in data set [1] (setting [9]), 2.67 ± 0.95 h in data set [1] (setting [10]) and 4.52 ± 3.73 h in data set [1] (setting [11]). The Tmax turned out to be 8 ± 1.41 h in data set [1] (setting [12]), 6.8 ± 1.09 h in data set [1] (setting [13]) and 7.6 ± 1.67 h in data set [1] (setting [14]).
